In one assay the test system is OCI-Ly3. Briefly: (§1) Cytotoxicity against NF-kappaB overexpressing human OCI-Ly3 cells after 4 hrs. It is filed as functional, cell-based.
Assay [1] has as its target T1, NF-kappa-B inhibitor alpha (Homo sapiens) (UniProt P25963).
T1 sequence (whole entry): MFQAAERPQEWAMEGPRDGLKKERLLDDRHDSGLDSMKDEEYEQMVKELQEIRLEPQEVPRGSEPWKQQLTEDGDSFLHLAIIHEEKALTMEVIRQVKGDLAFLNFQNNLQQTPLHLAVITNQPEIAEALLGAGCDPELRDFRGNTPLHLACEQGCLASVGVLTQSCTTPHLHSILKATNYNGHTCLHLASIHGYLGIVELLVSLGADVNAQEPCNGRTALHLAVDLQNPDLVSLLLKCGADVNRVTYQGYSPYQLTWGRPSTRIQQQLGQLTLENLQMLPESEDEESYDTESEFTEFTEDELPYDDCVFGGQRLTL
The assay can be described thus: Induction of human IkappaBalpha stabilization in OCI-Ly3 cells by green light emiting IkappaBalpha-fused luciferase reporter gene assay relative to control. It is filed as cell-based. In short, it runs like this:
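The IκBα-CBG68 fusion (green luminescence) and the CBR control reporter (red) were induced with doxycycline. The read-out was green luminescence, and EC50 is given with % efficacy relative to the MG-132 positive control. Each experiment was a concentration titration run in duplicate with concentration-response curve fitting, and values are averages of two to three experiments.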

Assay [2] deals with Transcription factor p65 (Homo sapiens) (UniProt Q04206). The assay can be described thus: Inhibition of TNF-alpha-stimulated human NF-kappaB p65 RelA subunit nuclear translocation in HUVEC relative to control. The class given is cell-based. In short, it runs like this:
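HUVEC (fewer than 8 passages) were seeded at 3,000 cells/well. Compounds were added in 8-point series, either from 10 µM final in media with 0.33% DMSO diluted 1:3, or from 8 µM diluted 1:2. After 3.5 h with compound, cells were stimulated with […] for 30 min. Cells were then fixed, permeabilized, stained with Hoechst and with anti-p65 plus an Alexa 647 secondary, and imaged automatically. IC50 is from curve fitting of one experiment run in triplicate, with BAY 11-7082 as the positive control.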

Assay [3] in a line: Inhibition of TNFalpha stimulated human NF-kappaB-mediated beta lactamase gene expression in HUVEC. The class given is cell-based.
The nature of assay [4]: as §1. It is filed as functional, cell-based. The conditions noted are these: OCI-Ly3, 4 h.

Calls of active or inactive are those of the source. No cut-off for these calls is given here. Peptide text beside a SMILES is read from it. * marks the point of attachment. Cbz = O=C(OCc1ccccc1)* Some results are limits rather than exact numbers.

Chain of Transcription factor p65 (Homo sapiens) (Q04206 whole entry): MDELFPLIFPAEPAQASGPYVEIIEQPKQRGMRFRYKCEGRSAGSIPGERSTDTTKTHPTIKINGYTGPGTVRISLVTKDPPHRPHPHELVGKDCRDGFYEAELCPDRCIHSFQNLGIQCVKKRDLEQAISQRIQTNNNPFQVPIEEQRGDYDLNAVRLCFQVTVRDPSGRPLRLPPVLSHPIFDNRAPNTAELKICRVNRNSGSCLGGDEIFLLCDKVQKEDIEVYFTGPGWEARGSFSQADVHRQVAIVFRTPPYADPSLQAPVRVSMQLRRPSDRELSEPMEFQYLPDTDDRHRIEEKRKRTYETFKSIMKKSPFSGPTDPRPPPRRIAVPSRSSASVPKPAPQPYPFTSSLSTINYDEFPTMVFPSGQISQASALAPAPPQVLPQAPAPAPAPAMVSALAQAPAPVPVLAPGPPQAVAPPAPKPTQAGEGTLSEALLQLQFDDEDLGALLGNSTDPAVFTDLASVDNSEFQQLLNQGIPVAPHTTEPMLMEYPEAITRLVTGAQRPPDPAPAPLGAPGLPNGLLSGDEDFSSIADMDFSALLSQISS

For `COc1cc2cccnc2c2c1-c1cc(C)ccc1S(=O)(=O)N2`, the result in the assay on OCI-Ly3 was inactive. Moreover, the Efficacy in assay [1] is 34%; in assay [2] it was greater than 90%. The compound further had a half-inhibitory concentration (IC50) in assay [3] of 2 µM.

For the compound `COc1cc2ccc(C)nc2c2c1-c1cc(C)ccc1S(=O)(=O)N2`, the results for the IC50 in assay [4] and in assay [3] were greater than 57 µM and 1.1 µM, respectively. The results for the Efficacy in assay [1] and in assay [2] were 300% and greater than 90%, respectively.

For `Nc1ccccc1S(=O)(=O)Nc1cccc2cccnc12`, the IC50 in assay [4] was greater than 57 µM; in assay [3] it was 13.5 µM. In addition, the Efficacy in assay [1] was 300%; in assay [2], greater than 90%.

`Cc1cnc2c3c(ccc2c1)-c1ccccc1S(=O)(=O)N3`: the result in the assay with OCI-Ly3 was inactive. This compound yielded an Efficacy in assay [1] of 32%. In addition, in assay [3], the 50% inhibitory concentration (IC50) amounted to 8.1 µM.

On to `Cc1ccc2cccc(NS(=O)(=O)c3ccccc3[N+](=O)[O-])c2n1`, for which, in the assay on OCI-Ly3, the outcome was inactive. In addition, the Efficacy in assay [1] was 200%; in assay [2], greater than 90%. The IC50 in assay [3] came out at 6 µM.

On to `Cc1ccc2ccc3c(c2n1)NS(=O)(=O)c1ccc(C(F)(F)F)cc1-3`, for which, in the assay on OCI-Ly3, the outcome was inactive. For the same compound, the Efficacy is 700% in assay [1] and greater than 90% in assay [2]. In addition, the IC50 in assay [3] turned out to be 3.6 µM.

On to `COc1cnc2c3c(ccc2c1)-c1ccccc1S(=O)(=O)N3`, for which, in assay [2], the Efficacy is greater than 90%.

Regarding `O=S1(=O)Nc2c(ccc3cccnc23)-c2cc(C(F)(F)F)ccc21`, the outcome in the assay on OCI-Ly3 was inactive. Besides, the Efficacy is 32% in assay [1] and greater than 90% in assay [2]. Besides, in assay [3], the IC50 is 1.2 µM.

With `COc1ccc(S(=O)(=O)Nc2cccc3ccc(C)nc23)c([N+](=O)[O-])c1`, in assay [2], the Efficacy turned out to be 78%.

On to `O=[N+]([O-])c1ccc(S(=O)(=O)Nc2cccc3cccnc23)cc1`, for which the outcome in the assay on OCI-Ly3 was inactive. Also, the Efficacy is 560% in assay [1] and greater than 90% in assay [2]. In assay [3], half-maximal inhibition (IC50) required 5 µM.

With `O=S(=O)(Nc1cccc2cccnc12)c1ccc(Br)s1`, the result in the assay on OCI-Ly3 was inactive. Moreover, the Efficacy is 170% in assay [1] and greater than 90% in assay [2]. In assay [3], inhibition was half-maximal at 3.4 µM (IC50).

For the compound `O=[N+]([O-])c1ccccc1S(=O)(=O)Nc1cccc2cccnc12`, in the assay on OCI-Ly3, the outcome was inactive. Moreover, the Efficacy in assay [1] was 620%; in assay [2], greater than 90%. Besides, in assay [3], the IC50 was determined as 10 µM.

With `O=S1(=O)Nc2c(ccc3cccnc23)-c2cc(F)ccc21`, the result in the assay with OCI-Ly3 was inactive. Further, the Efficacy in assay [1] is 122%; in assay [2], greater than 90%. The compound further had an IC50 in assay [3] of 1.8 µM.

As for `O=S(=O)(Nc1cccc2cccnc12)c1cccs1`, the outcome with OCI-Ly3 was inactive. Besides, the figures for the Efficacy in assay [1] and in assay [2] were 250% and greater than 90%, respectively. In addition, it took 7 µM to reach half-maximal inhibition in assay [3] (IC50).

For the compound `Cc1ccc2cccc(NS(=O)(=O)c3ccccc3N)c2n1`, in the assay with OCI-Ly3, the outcome was inactive. In addition, the figures for the Efficacy in assay [1] and in assay [2] were 250% and greater than 90%, respectively. This compound displayed an IC50 in assay [3] of 5.5 µM.

In turn, `Cc1ccc(S(=O)(=O)/C=C/C#N)cc1` yielded an Efficacy in assay [2] greater than 90%.

On to `O=S1(=O)Nc2c(ccc3cccnc23)-c2cc(Cl)ccc21`, for which the outcome with OCI-Ly3 was inactive. Besides, the Efficacy in assay [1] is 66%; in assay [2], greater than 90%. Moreover, in assay [3], it took 1.9 µM to reach half-maximal inhibition (IC50).

Consider `COc1ccc2c(c1)-c1ccc3cccnc3c1NS2(=O)=O`, for which the result with OCI-Ly3 was inactive. Moreover, the Efficacy in assay [1] is 20%; in assay [2] it was greater than 90%. The 50% inhibitory concentration (IC50) in assay [3] was found to be 1.3 µM.

Consider `CC(C)C[C@@H](C=O)NC(=O)[C@H](CC(C)C)NC(=O)[C@H](CC(C)C)NC(=O)OCc1ccccc1` [MG-132] (Cbz-Leu-Leu-Leu-aldehyde), for which the IC50 in assay [4] is greater than 10 µM; in assay [3] it was 0.6 µM. In assay [1], this compound showed an Efficacy of 100%.

Turning to `O=S(=O)(Nc1cccc2cccnc12)c1ccccc1`, the result in the assay with OCI-Ly3 was inactive. The results for the Efficacy in assay [1] and in assay [2] were 350% and greater than 90%, respectively. This compound also returned an IC50 in assay [3] of 8 µM.

As a reminder, the IC50 is the point on the concentration scale where inhibition reaches its midpoint.
